Published values gathered from unrelated publications.
Target: Serine/threonine-protein kinase 32B (STK32B, Homo sapiens, UniProt Q9NY57)

Compound | assay | setting | endpoint | result
Cc1sc(C(=O)NC2COC2)cc1-n1cc(NC(=O)Nc2c(F)cccc2Cl)cn1 | enzyme activity, inhibitor | 10 µM | remaining activity | 89.8%
CN1CC(Oc2cnc(C#N)cc2-c2ccn3nc(NC(=O)C4CC4)cc3c2)C1 | enzyme activity, inhibitor | 1 µM | inhibition | -2%
COc1cc(Cl)c(C(=O)N[C@@H](CN[C@H]2CC[C@@H](N)CC2)Cc2ccc(C#N)cc2)cc1-c1ccc(CN[C@H](C)c2ccc(C)cc2)o1 | enzyme activity, inhibitor | 1 µM | remaining activity | 102%
CC(C)(O)[C@H]1CC[C@H](Nc2ccc3ncc(-c4cccc(C(F)(F)F)c4)n3n2)CC1 | enzyme activity, inhibitor | 1 µM | remaining activity | 96.8%
COc1ccc2c(c1)O[C@@H](c1ccc(OC)c(OC)c1)C[C@H]2NC(=O)C1(c2ccc3c(c2)OC(F)(F)O3)CC1 | cell-free assay, competition with immobilised ligand | 1 µM | remaining binding | 100%
Nc1ncnc2occ(-c3ccc(NC(=O)Nc4cc(C(F)(F)F)ccc4F)cc3)c12 | cell-free assay | 20 µM | remaining signal | 0.9%
O=C(Nc1cnn(-c2csc(C(=O)NC3COC3)c2)c1)Nc1ccccc1Cl | enzyme activity, inhibitor | 5 µM | remaining activity | 122%
CS(=O)(=O)c1cc(C2(NC(=O)c3cncc4c3cnn4-c3ccc(F)cc3)CC2)ccn1 | cell-free assay, competition with immobilised ligand | 1 µM | remaining binding | 100%
Cc1ccc(C(=O)Nc2ccc(CN3CCN(C)CC3)c(C(F)(F)F)c2)cc1C#Cc1cnc2cccnn12 | cell-free assay | 23.5 nM | remaining signal | 98%
